# Measurements from different studies.
# Protocols differ between the studies behind these lines.
# JAK1: Tyrosine-protein kinase JAK1 (JAK1, Homo sapiens, UniProt P23458)
# JAK1 JH1: Tyrosine-protein kinase JAK1, JH1 (JAK1, Homo sapiens, UniProt P23458)
# JAK1 JH2: Tyrosine-protein kinase JAK1, JH2 (JAK1, Homo sapiens, UniProt P23458)
SMILES,target,test,conditions,remaining binding [%]
CN1CCN(c2ccc(Nc3nccc(-c4ccccc4)n3)cc2C(F)(F)F)CC1,JAK1,binding,10 µM,0.45
COc1cnc(Nc2cccc(S(N)(=O)=O)c2)nc1N1CCN(c2ccccc2)CC1,JAK1 JH1,"binding, competition with immobilised ligand",1 µM,48
CN(C)c1ncc(F)c(-c2cnn3ncccc23)n1,JAK1,binding,1 µM,89
Cc1cnc(Nc2ccc(C(=O)N3CCC(N4CCCC4)CC3)cc2)nc1-c1cc2ccccc2s1,JAK1 JH2,"binding, competition with immobilised ligand",1 µM,0
CC1CCCN1c1nccc(-c2cnn3ncccc23)n1 (centres unmarked),JAK1 JH1,"cell-free assay, competition with immobilised ligand",1 µM,100
CC1=C(C#N)[C@@H](c2ccc3[nH]nc(C)c3c2)C(C#N)=C(c2ccc(Cl)cc2)N1,JAK1 JH1,"cell-free assay, competition with immobilised ligand",1 µM,100
O=C(NCC1CCOCC1)c1n[nH]cc1NC(=O)c1c(F)cccc1F,JAK1 JH2,"binding, competition with immobilised ligand",1 µM,90
CN(C)c1nccc(-c2cnc3ncccn23)n1,JAK1 JH1,"cell-free assay, competition with immobilised ligand",1 µM,94
COc1cnc(Nc2cccc(S(N)(=O)=O)c2)nc1N1CCN(c2ccccc2)C(=O)C1,JAK1 JH2,"binding, competition with immobilised ligand",1 µM,44
O=C(NCCCN1CCOCC1)c1ccc(Nc2ncc(Cl)c(-c3ccc(Cl)s3)n2)cc1,JAK1 JH1,"binding, competition with immobilised ligand",1 µM,4.6
Nc1cnc(N2CCc3cc(S(=O)(=O)Nc4c(F)cc(Cl)cc4F)cc(N4CCCC4=O)c32)nc1,JAK1 JH1,"cell-free assay, competition with immobilised ligand",1 µM,100
Nc1ncc2c(n1)-c1c([nH]c3ccc(C#CC4CC4)cc13)CCCC2,JAK1 JH1,"binding, competition with immobilised ligand",1 µM,100
O=C(c1ccc(Nc2ncc(Cl)c(-c3cc4ccccc4s3)n2)cc1)N1CCC(N2CCCC2)CC1,JAK1 JH2,"binding, competition with immobilised ligand",1 µM,0.9
N[C@@H]1CCN(c2nccc(-c3cnn4ncccc34)n2)C1,JAK1,binding,1 µM,100
NS(=O)(=O)c1cc(NC(=O)C2(c3ccccc3Cl)CC2)ccc1Oc1cccc(Cl)c1,JAK1 JH2,"cell-free assay, competition with immobilised ligand",1 µM,76
CN(C)c1nccc(-c2cnn3ncccc23)n1,JAK1,binding,1 µM,53
O=C(Nc1c[nH]nc1C(=O)NC1CCNCC1)c1cc(F)cc(F)c1,JAK1 JH2,"binding, competition with immobilised ligand",1 µM,82
c1cnn2ncc(-c3ccnc(N4CCC45COC5)n3)c2c1,JAK1,binding,1 µM,67
O=C(NCCCN1CCOCC1)c1ccc(Nc2nccc(-c3cc4ccccc4s3)n2)cc1,JAK1 JH2,"binding, competition with immobilised ligand",1 µM,41
O=C(O)[C@@H]1[C@@H](Cn2nnc3ccccc3c2=O)CC[C@H]1C(=O)c1ccc(OCCC2CCOCC2)cc1,JAK1 JH2,"cell-free assay, competition with immobilised ligand",1 µM,100
F[C@@H]1CCN(c2nccc(-c3cnn4ncccc34)n2)C1,JAK1,binding,1 µM,100
CNC(=O)[C@@H]1CC[C@@H](n2c(-c3ccc4cnccc4c3)nc3ccc(C(=O)NCc4cccc(C(N)=O)c4)cc32)C1,JAK1 JH2,"binding, competition with immobilised ligand",1 µM,60
O=C(c1ccc(Nc2nccc(-c3cc4ccccc4s3)n2)cc1)N1CCC(N2CCCC2)CC1,JAK1 JH1,"binding, competition with immobilised ligand",1 µM,82
C[C@@H]1CN(c2cc(-c3n[nH]c4ccc(OC5(C)CC5)cc34)ncn2)C[C@H](C)O1,JAK1 JH2,"cell-free assay, competition with immobilised ligand",0.1 µM,79
O=C(c1ccc(Nc2ncc(Cl)c(-c3ccc(Cl)s3)n2)cc1)N1CCC(N2CCCC2)CC1,JAK1 JH2,"binding, competition with immobilised ligand",1 µM,3.9
C[C@@H]1CCN(c2nccc(-c3cnn4ncccc34)n2)C1,JAK1,binding,1 µM,62
CN(C)CC#Cc1ccc(OCCCc2sc(N3CCc4cccc(C(=O)Nc5nc6ccccc6s5)c4C3)nc2C(=O)O)c(F)c1,JAK1 JH2,"cell-free assay, competition with immobilised ligand",1 µM,100
COc1ncc2cc3ccccc3nc2c1C#N,JAK1 JH2,"cell-free assay, competition with immobilised ligand",5 µM,67
CN(C(=O)c1ccccc1)c1cc(N(C)c2ccc3c(c2)CCc2ccc(C(=O)NCCN4CCOCC4)cc2C3=O)ccc1F,JAK1 JH2,"cell-free assay, competition with immobilised ligand",1 µM,88
CCN1CCN(Cc2ccc(C(=O)Nc3ccc(C)c(Oc4ccc5c(c4)CC(=O)N5)c3)cc2C(F)(F)F)CC1,JAK1 JH2,"binding, competition with immobilised ligand",1 µM,100
CC1=C(C#N)C(c2ccc3c(c2)c(NC(=O)c2ccccc2C)nn3C)C(C#N)=C(C)N1,JAK1 JH1,"cell-free assay, competition with immobilised ligand",1 µM,100
c1cncc(-c2cccc(Nc3nccc(NC4CCCCC4)n3)c2)c1,JAK1 JH2,"binding, competition with immobilised ligand",10 µM,0.2
